Results taken from ChEMBL document CHEMBL1134669, “N-Succinyl-(beta-alanyl-L-leucyl-L-alanyl-L-leucyl)doxorubicin: an extracellularly tumor-activated prodrug devoid of intravenous acute toxicity” (2001).

What was measured:
Mus musculus [1] = test: Effect of heparin pretreatment on the acute toxicity when 0 IU of heparin administered; Activity as % of animals; assay type: functional
Outline: (§1)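 Male OF-1 mice; heparin (low molecular weight, 0, 4000 or 8000 IU in 0.9% NaCl, filter-sterilized) given ip or iv 1 h before iv bolus of prodrug in 0.9% NaCl (10 µL/g body weight) at 172.4 µmol/kg. Acute toxicity scored as % of animals; survival time recorded in days. At least 3 animals per experiment.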

Mus musculus [2] = test: Effect of heparin pretreatment on the acute toxicity when 4000 IU of heparin administered ip; Activity as % of animals; assay type: functional; outline: as §1
Mus musculus [3] = test: Effect of heparin pretreatment on the acute toxicity when 4000 IU of heparin administered iv; Activity as % of animals; assay type: functional; outline: as §1
Mus musculus [4] = test: Effect of heparin pretreatment on the acute toxicity when 8000 IU of heparin administered ip; assay type: functional; outline: as §1
Mus musculus [5] = test: Maximum survival time after heparin pretreatment to mice at 4000 IU of heparin administered intraperitoneally; assay type: functional; outline: as §1
Mus musculus [6] = test: Maximum survival time after heparin pretreatment to mice at 4000 IU of heparin administered intravenously; assay type: functional; outline: as §1
Mus musculus [7] = test: Maximum survival time after heparin pretreatment to mice at 8000 IU of heparin administered intraperitoneally; assay type: functional; outline: as §1
Mus musculus [8] = test: Minimum survival time after heparin pretreatment to mice at 0 IU of heparin administered

| Structure (SMILES) | Acute toxicity (Mus musculus [1]) | Acute toxicity (Mus musculus [2]) | Acute toxicity (Mus musculus [3]) | Acute toxicity (Mus musculus [4]) | MST (Mus musculus [5]) | MST (Mus musculus [6]) | MST (Mus musculus [7]) | min survival time (Mus musculus [8]) |
| --- | --- | --- | --- | --- | --- | --- | --- | --- |
| CC(O)C(=O)O.COc1cccc2c1C(=O)c1c(O)c3c(c(O)c1C2=O)C[C@@](O)(C(=O)CO)C[C@@H]3O[C@H]1C[C@H](NC(=O)[C@H](CC(C)C)NC(=O)[C@H](C)NC(=O)[C@H](CC(C)C)NC(=O)CCN)[C@H](O)[C@H](C)O1 | 100% | 37% | 33% | 0% | 9 days | 11 days | 11 days | 0 days |
| COc1cccc2c1C(=O)c1c(O)c3c(c(O)c1C2=O)C[C@@](O)(C(=O)CO)C[C@@H]3O[C@H]1C[C@H](NC(=O)[C@H](CC(C)C)NC(=O)[C@H](C)NC(=O)[C@H](CC(C)C)NC(=O)CCNC(=O)CCC(=O)[O-])[C@H](O)[C@H](C)O1.[Na+] | 0% |  |  |  |  |  |  | 9 days |
